Key:
Caco-2 = assay: Efflux ratio in human Caco2 cells in absence of P-gp inhibitor by LC-MS/MS analysis; format: ADME, cell-based
Summary of the method: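 Caco-2 bidirectional transport, with compound concentrations measured by LC-MS/MS. Efflux ratio was calculated as Papp(B−A)/Papp(A−B).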

[1] = target: RAC-gamma serine/threonine-protein kinase (Homo sapiens) (UniProt Q9Y243); assay: Inhibition of AKT3 (unknown origin) at 1 uM by mobility shift microfluidics platform based assay relative to control
[2] = target: Calcium/calmodulin-dependent protein kinase type 1D (Homo sapiens) (UniProt Q8IU85); assay: Inhibition of CAMK1D (unknown origin) at 1 uM by mobility shift microfluidics platform based assay relative to control
[3] = target: Calcium/calmodulin-dependent protein kinase type II subunit alpha (Homo sapiens) (UniProt Q9UQM7); assay: Inhibition of CAMK2A (unknown origin) at 1 uM by mobility shift microfluidics platform based assay relative to control
[4] = target: Casein kinase I isoform alpha (Homo sapiens) (UniProt P48729); assay: Inhibition of CK1-alpha1 (unknown origin) at 1 uM by mobility shift microfluidics platform based assay relative to control
[5] = target: Dual specificity protein kinase CLK1 (Homo sapiens) (UniProt P49759); assay: Inhibition of CLK1 (unknown origin) at 1 uM by mobility shift microfluidics platform based assay relative to control
[6] = target: Dual specificity protein kinase CLK2 (Homo sapiens) (UniProt P49760); assay: Inhibition of CLK2 (unknown origin) at 1 uM by mobility shift microfluidics platform based assay relative to control
[7] = target: Ephrin type-B receptor 4 (Homo sapiens) (UniProt P54760); assay: Inhibition of EPH-B4 (unknown origin) at 1 uM by mobility shift microfluidics platform based assay relative to control
[8] = target: Receptor tyrosine-protein kinase erbB-2 (Homo sapiens) (UniProt P04626); assay: Inhibition of ERB-B2 (unknown origin) at 1 uM by mobility shift microfluidics platform based assay relative to control
[9] = target: Tyrosine-protein kinase Fes/Fps (Homo sapiens) (UniProt P07332); assay: Inhibition of FES (unknown origin) at 1 uM by mobility shift microfluidics platform based assay relative to control
[10] = target: Fibroblast growth factor receptor 4 (Homo sapiens) (UniProt P22455); assay: Inhibition of FGFR4 (unknown origin) at 1 uM by mobility shift microfluidics platform based assay relative to control
[11] = target: Macrophage colony-stimulating factor 1 receptor (Homo sapiens) (UniProt P07333); assay: Inhibition of FMS (unknown origin) at 1 uM by mobility shift microfluidics platform based assay relative to control
[12] = target: Glycogen synthase kinase-3 alpha (Homo sapiens) (UniProt P49840); assay: Inhibition of GSK-3-alpha (unknown origin) at 1 uM by mobility shift microfluidics platform based assay relative to control
[13] = target: Homeodomain-interacting protein kinase 1 (Homo sapiens) (UniProt Q86Z02); assay: Inhibition of HIPK1 (unknown origin) at 1 uM by mobility shift microfluidics platform based assay relative to control
[14] = target: Inhibitor of nuclear factor kappa-B kinase subunit beta (Homo sapiens) (UniProt O14920); assay: Inhibition of IKK-beta (unknown origin) at 1 uM by mobility shift microfluidics platform based assay relative to control
[15] = target: Interleukin-1 receptor-associated kinase 1 (Homo sapiens) (UniProt P51617); assay: Inhibition of IRAK1 (unknown origin) at 1 uM by mobility shift microfluidics platform based assay relative to control
[16] = target: Interleukin-1 receptor-associated kinase 4 (Homo sapiens) (UniProt Q9NWZ3); assay: Inhibition of IRAK4 (unknown origin) at 1 uM by mobility shift microfluidics platform based assay relative to control
[17] = target: Mitogen-activated protein kinase 8 (Homo sapiens) (UniProt P45983); assay: Inhibition of JNK1 (unknown origin) at 1 uM by mobility shift microfluidics platform based assay relative to control
[18] = target: Leukocyte tyrosine kinase receptor (Homo sapiens) (UniProt P29376); assay: Inhibition of LTK (unknown origin) at 1 uM by mobility shift microfluidics platform based assay relative to control
[19] = target: Dual specificity mitogen-activated protein kinase kinase 1 (Homo sapiens) (UniProt Q02750); assay: Inhibition of MEK1 (unknown origin) at 1 uM by mobility shift microfluidics platform based assay relative to control
[20] = target: Dual specificity mitogen-activated protein kinase kinase 2 (Homo sapiens) (UniProt P36507); assay: Inhibition of MEK2 (unknown origin) at 1 uM by mobility shift microfluidics platform based assay relative to control
[21] = target: Hepatocyte growth factor receptor (Homo sapiens) (UniProt P08581); assay: Inhibition of MET (unknown origin) at 1 uM by mobility shift microfluidics platform based assay relative to control
[22] = target: Serine/threonine-protein kinase MRCK beta (Homo sapiens) (UniProt Q9Y5S2); assay: Inhibition of MRCK-beta (unknown origin) at 1 uM by mobility shift microfluidics platform based assay relative to control
[23] = target: Ribosomal protein S6 kinase alpha-4 (Homo sapiens) (UniProt O75676); assay: Inhibition of MSK2 (unknown origin) at 1 uM by mobility shift microfluidics platform based assay relative to control
[24] = target: Muscle, skeletal receptor tyrosine-protein kinase (Homo sapiens) (UniProt O15146); assay: Inhibition of MUSK (unknown origin) at 1 uM by mobility shift microfluidics platform based assay relative to control
[25] = target: Serine/threonine-protein kinase PAK 2 (Homo sapiens) (UniProt Q13177); assay: Inhibition of PAK2 (unknown origin) at 1 uM by mobility shift microfluidics platform based assay relative to control
[26] = target: Protein kinase C theta type (Homo sapiens) (UniProt Q04759); assay: Inhibition of PKC-theta (unknown origin) at 1 uM by mobility shift microfluidics platform based assay relative to control
[27] = target: Serine/threonine-protein kinase D3 (Homo sapiens) (UniProt O94806); assay: Inhibition of PRKD3 (unknown origin) at 1 uM by mobility shift microfluidics platform based assay relative to control
[28] = target: Serine/threonine-protein kinase Sgk2 (Homo sapiens) (UniProt Q9HBY8); assay: Inhibition of SGK2 (unknown origin) at 1 uM by mobility shift microfluidics platform based assay relative to control
[29] = target: Sphingosine kinase 2 (Homo sapiens) (UniProt Q9NRA0); assay: Inhibition of SPHK2 (unknown origin) at 1 uM by mobility shift microfluidics platform based assay relative to control
[30] = target: Activated CDC42 kinase 1 (Homo sapiens) (UniProt Q07912); assay: Inhibition of TNK2 (unknown origin) at 1 uM by mobility shift microfluidics platform based assay relative to control
[31] = target: Testis-specific serine/threonine-protein kinase 1 (Homo sapiens) (UniProt Q9BXA7); assay: Inhibition of TSSK1 (unknown origin) at 1 uM by mobility shift microfluidics platform based assay relative to control
[32] = target: Tyrosine-protein kinase ZAP-70 (Homo sapiens) (UniProt P43403); assay: Inhibition of ZAP70 (unknown origin) at 1 uM by mobility shift microfluidics platform based assay relative to control

Chain of Serine/threonine-protein kinase MRCK beta (Homo sapiens) (Q9Y5S2 whole entry): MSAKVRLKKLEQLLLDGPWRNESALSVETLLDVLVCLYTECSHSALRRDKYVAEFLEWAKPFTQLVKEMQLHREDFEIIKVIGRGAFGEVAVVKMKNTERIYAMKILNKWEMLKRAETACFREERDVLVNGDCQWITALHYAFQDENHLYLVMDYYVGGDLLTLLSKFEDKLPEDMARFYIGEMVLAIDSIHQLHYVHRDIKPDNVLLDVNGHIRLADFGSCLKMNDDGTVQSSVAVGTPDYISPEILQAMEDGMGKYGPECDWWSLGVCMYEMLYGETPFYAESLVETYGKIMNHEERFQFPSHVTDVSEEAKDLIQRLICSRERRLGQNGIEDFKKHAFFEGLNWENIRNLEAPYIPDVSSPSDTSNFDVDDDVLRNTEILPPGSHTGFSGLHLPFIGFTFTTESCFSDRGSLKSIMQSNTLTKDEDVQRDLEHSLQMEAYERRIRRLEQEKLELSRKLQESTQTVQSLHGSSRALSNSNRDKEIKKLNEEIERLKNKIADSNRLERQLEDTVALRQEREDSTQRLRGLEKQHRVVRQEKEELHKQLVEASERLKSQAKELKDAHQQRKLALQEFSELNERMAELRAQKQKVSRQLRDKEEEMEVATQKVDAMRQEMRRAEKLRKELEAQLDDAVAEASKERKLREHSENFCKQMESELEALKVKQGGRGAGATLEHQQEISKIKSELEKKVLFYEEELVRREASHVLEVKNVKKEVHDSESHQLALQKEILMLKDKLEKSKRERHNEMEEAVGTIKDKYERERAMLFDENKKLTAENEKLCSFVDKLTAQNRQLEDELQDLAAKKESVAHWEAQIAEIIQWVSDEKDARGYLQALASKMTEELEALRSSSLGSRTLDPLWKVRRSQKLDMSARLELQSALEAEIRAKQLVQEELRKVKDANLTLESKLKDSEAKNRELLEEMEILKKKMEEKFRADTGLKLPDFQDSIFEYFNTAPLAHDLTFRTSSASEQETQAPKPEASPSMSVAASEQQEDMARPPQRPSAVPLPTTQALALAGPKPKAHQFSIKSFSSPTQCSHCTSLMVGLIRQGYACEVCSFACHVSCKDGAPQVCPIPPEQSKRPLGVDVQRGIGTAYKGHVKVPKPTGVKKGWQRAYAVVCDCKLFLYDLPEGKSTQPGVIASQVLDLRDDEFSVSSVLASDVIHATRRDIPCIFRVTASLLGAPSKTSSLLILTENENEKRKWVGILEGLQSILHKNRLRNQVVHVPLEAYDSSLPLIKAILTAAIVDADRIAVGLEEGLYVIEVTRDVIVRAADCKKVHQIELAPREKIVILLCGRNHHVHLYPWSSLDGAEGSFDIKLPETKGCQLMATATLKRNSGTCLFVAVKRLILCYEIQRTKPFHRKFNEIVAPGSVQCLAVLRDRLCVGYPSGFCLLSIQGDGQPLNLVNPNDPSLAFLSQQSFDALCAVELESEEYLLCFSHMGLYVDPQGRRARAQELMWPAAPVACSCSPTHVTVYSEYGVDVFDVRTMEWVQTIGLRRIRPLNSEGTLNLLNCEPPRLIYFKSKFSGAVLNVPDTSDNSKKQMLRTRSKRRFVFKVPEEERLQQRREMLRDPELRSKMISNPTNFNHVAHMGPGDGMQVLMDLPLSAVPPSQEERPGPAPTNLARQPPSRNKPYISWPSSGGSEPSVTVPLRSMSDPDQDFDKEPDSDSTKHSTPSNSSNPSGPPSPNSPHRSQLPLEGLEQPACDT
Chain of Dual specificity protein kinase CLK2 (Homo sapiens) (P49760 whole entry, looked up): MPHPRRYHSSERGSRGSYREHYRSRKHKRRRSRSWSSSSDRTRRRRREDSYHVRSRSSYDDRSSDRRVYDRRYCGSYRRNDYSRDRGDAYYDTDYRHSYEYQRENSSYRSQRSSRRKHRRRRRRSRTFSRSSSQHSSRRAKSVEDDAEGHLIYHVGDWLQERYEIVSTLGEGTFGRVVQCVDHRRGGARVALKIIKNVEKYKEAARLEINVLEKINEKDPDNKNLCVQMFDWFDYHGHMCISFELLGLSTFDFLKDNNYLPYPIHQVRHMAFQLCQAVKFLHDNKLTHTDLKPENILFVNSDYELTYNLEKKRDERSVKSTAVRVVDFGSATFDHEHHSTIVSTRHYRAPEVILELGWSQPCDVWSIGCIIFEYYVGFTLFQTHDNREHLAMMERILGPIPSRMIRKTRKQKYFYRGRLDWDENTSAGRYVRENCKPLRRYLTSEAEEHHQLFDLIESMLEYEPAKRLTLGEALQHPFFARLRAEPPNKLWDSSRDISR
Chain of Ephrin type-B receptor 4 (Homo sapiens) (P54760 whole entry): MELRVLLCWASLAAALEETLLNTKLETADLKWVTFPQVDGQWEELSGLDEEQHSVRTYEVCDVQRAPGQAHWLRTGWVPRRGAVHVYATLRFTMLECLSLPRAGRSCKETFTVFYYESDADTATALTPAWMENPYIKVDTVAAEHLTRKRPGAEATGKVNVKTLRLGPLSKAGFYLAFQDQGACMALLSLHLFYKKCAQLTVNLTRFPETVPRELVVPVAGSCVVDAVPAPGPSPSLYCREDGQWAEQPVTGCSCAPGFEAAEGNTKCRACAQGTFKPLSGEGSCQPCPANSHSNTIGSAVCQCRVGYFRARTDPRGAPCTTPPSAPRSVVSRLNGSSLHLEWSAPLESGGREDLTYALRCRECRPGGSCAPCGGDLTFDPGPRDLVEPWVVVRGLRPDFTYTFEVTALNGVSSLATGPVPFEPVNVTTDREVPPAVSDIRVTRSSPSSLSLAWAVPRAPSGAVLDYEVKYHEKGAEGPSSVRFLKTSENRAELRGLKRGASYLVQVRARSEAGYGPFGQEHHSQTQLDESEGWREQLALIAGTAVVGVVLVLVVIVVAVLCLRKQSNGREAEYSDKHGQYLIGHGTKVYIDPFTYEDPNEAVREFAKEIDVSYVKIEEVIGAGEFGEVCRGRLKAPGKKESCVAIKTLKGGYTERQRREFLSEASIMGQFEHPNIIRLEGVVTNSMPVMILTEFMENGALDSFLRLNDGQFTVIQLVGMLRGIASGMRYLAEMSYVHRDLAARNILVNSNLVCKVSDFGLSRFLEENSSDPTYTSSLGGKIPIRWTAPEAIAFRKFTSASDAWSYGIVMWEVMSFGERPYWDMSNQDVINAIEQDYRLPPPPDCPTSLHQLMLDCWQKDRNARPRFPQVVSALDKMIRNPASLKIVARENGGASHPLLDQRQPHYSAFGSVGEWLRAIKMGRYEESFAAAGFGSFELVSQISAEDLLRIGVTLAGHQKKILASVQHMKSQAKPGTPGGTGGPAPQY
Chain of Testis-specific serine/threonine-protein kinase 1 (Homo sapiens) (Q9BXA7 whole entry): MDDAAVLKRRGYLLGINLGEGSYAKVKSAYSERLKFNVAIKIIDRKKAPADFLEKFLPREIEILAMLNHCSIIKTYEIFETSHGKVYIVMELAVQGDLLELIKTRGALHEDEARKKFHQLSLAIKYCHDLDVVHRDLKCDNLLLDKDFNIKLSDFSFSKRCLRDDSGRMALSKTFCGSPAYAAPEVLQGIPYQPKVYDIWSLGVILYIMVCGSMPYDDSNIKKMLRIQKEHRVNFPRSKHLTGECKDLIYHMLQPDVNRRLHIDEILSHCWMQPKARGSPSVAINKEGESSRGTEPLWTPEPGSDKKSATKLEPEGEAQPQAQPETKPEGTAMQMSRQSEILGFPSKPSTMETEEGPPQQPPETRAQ
Chain of Homeodomain-interacting protein kinase 1 (Homo sapiens) (Q86Z02 whole entry, looked up): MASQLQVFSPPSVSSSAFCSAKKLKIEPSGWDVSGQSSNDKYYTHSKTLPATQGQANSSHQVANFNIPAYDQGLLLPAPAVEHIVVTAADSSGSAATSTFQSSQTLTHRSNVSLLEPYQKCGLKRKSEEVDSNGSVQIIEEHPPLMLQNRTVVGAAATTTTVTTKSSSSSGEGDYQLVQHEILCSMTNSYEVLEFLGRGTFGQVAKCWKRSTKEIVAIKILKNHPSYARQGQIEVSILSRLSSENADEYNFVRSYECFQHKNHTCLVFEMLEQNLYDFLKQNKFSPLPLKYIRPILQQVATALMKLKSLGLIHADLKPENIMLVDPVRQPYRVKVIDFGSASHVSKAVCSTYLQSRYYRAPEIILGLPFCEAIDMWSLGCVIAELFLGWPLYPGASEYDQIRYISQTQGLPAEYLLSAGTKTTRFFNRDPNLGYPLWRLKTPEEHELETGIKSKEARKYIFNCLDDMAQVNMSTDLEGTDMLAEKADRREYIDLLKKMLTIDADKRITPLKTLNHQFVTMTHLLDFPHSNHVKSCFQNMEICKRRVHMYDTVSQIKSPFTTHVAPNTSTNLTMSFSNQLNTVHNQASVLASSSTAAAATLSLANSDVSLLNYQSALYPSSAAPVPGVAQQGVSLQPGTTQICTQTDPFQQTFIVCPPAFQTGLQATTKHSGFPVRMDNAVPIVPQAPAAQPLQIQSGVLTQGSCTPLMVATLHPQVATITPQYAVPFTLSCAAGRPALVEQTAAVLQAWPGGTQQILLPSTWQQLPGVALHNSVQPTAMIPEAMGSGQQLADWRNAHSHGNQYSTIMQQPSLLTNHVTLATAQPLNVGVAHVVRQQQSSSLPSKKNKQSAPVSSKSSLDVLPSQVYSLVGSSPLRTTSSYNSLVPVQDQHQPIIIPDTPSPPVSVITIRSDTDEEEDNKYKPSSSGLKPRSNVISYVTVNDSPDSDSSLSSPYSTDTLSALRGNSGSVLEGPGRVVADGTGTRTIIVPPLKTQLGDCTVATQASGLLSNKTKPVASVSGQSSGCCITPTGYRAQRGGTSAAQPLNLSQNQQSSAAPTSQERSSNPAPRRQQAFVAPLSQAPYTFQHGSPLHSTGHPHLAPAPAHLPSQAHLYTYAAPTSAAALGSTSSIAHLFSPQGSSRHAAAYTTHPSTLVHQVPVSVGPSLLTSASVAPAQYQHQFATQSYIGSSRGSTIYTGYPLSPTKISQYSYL

Row | Ratio (Caco-2) | inhibition [1] [%] | inhibition [2] [%] | inhibition [3] [%] | inhibition [4] [%] | inhibition [5] [%] | inhibition [6] [%] | inhibition [7] [%] | inhibition [8] [%] | inhibition [9] [%] | inhibition [10] [%] | inhibition [11] [%] | inhibition [12] [%] | inhibition [13] [%] | inhibition [14] [%] | inhibition [15] [%] | inhibition [16] [%] | inhibition [17] [%] | inhibition [18] [%] | inhibition [19] [%] | Compound | also measured
1 | 1.2 | 2 | 7 | 3 | 10 | 2 | 5 | 97 | 58 | 21 | 89 | 99 | 5 | -3 | 22 | 28 | 2 | -9 | 4 | 13 | CC(C)n1nc(C#Cc2cccc(NC(=O)c3cccc(C(F)(F)F)c3)c2)c2c(N)ncnc21 | inhibition [20]: 25%; inhibition [21]: 8%; inhibition [22]: -1%; inhibition [23]: 3%; inhibition [24]: 8%; inhibition [25]: 1%; inhibition [26]: 0%; inhibition [27]: -1%; inhibition [28]: 0%; inhibition [29]: 0%; inhibition [30]: 13%; inhibition [31]: 0%; inhibition [32]: 3%
2 | 3.2 | 3 | 10 | 6 | 2 | -1 | -1 | 80 | 0 | 0 | 62 | 87 | 6 | -2 | 2 | -3 | 3 | 2 | 8 | -8 | CC(C)n1nc(C#Cc2cccc3cc(-c4cccc(C(F)(F)F)c4)ncc23)c2c(N)ncnc21 | inhibition [20]: 6%; inhibition [21]: -1%; inhibition [22]: 1%; inhibition [23]: 5%; inhibition [24]: 3%; inhibition [25]: -2%; inhibition [26]: -2%; inhibition [27]: 1%; inhibition [28]: -2%; inhibition [29]: 20%; inhibition [30]: 3%; inhibition [31]: -1%; inhibition [32]: 4%

— ChEMBL document CHEMBL4229333, “Effects of rigidity on the selectivity of protein kinase inhibitors” (Eur J Med Chem, 2018)
